The text below walks through data of PMC11913021 (Journal of Medicinal Chemistry, 2024).

As usually defined, the IC50 is the concentration at which inhibition is half-maximal.

Type in all cases: cell-based
One experiment has as its system PLD. Nature of the experiment: PLD activity inhibition in A549 cells. To be noted: read-out: IC50 for PLD inhibition.
Another experiment deals with A549 cells. The experiment in a line: WST-1 cell viability assay, A549. As to conditions: read-out: IC50 of viability. A digest of the protocol:
(§1)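 Cells grown in DMEM or RPMI 1640 with 10% FBS and 1% penicillin/streptomycin at 37 °C, 5% CO2. Seeded at 5 × 10^3 cells/well and held 24 h at 37 °C, then exposed to test compound for 48 h. WST-1 absorbance was read at 450 nm, in triplicate. IC50 was taken as the concentration giving 50% growth inhibition versus control.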
Background: Formazan colour is commonly taken as a measure of viable cells.

For the next experiment, the system named is HCT116 cells. Nature of the experiment: WST-1 cell viability assay, HCT116. To be noted: read-out: IC50 of viability; HCT116, WST-1, 48 h. A digest of the protocol: as §1

Read-outs that look alike come from different tables or passages of the source. A value given as a limit tells only on which side of the number the result lay.

For “3,5-Bis(trifluoromethyl)phenyl 5-Fluoro-1H-indole-2-carboxylate [3ac]”, the IC50 was 3.1 µM with PLD; 50 µM with A549 cells (A549, WST-1, 48 h); over 50 µM with HCT116 cells.
Consider `C[C@@H](CN1CCC(n2c(=O)[nH]c3cc(Cl)ccc32)CC1)NC(=O)c1ccc2ccccc2c1` [VU0155069, reference compound], for which the IC50 in the experiment on A549 cells (Homo sapiens, A549, 48 h) turned out to be 18.5 µM.
In the case of “N-(3,4-Dihydroxyphenyl)-5-fluoro-1H-indole-2-carboxamide [4c]”, the IC50 in the experiment on PLD was 4.31 µM; with A549 cells (A549, WST-1, 48 h) it was over 200 µM; with HCT116 cells, over 50 µM.
